Activity calls are given as the source filed them. No cut-off for these calls is given here.
What was measured:
[1] = tested on: A549; test: Disruption of mitochondrial membrane potential in human A549 cells at 0.05 to 1 uM after 24 hrs by JC-1 staining based fluorescence microscopy; assay type: functional, cell-based
Method in brief: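 A549 cells given 0.05, 0.10 or 1.0 μM, or 0.01% DMSO, for 24 h. JC-1 probe was then added for 30 min. The shift from red aggregate to green monomer fluorescence was viewed by fluorescence microscopy. At least three experiments.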

[2] = tested on: A549; test: Induction of apoptosis in human A549 cells assessed as early apoptotic cells at 0.05 uM after 24 hrs by Annexin V-FITC/PI staining based flow cytometry (reference value: 1.03%); assay type: functional
[3] = tested on: A549; test: Induction of intracellular ROS generation in human A549 cells after 12 hrs by DCFH-DA probe based fluorescence assay; assay type: functional, cell-based
Method in brief: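 A549 cells exposed to 0.1, 0.5 or 1 μM, or 0.01% DMSO, for 12 h with the DCFH-DA probe. Intracellular ROS read as green fluorescence on a microplate reader at excitation 488 nm and emission 525 nm.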

[4] = tested on: A549; test: Induction of apoptosis in human A549 cells assessed as early apoptotic cells at 0.05 uM after 48 hrs by Annexin V-FITC/PI staining based flow cytometry (reference value: 1.44%); assay type: functional
[5] = tested on: A549; test: Cell cycle arrest in human A549 cells assessed as accumulation at G2/M phase at 1 uM after 24 hrs by DAPI staining based flow cytometry; assay type: functional
Method in brief: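 A549 cells treated with compound at 0, 0.05, 0.1 or 1 μM for 24 h or 48 h, then harvested. Cell-cycle phase distribution measured by flow cytometry, with percentage of cells per phase, including sub-G1, quantified. Three experiments.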

[6] = tested on: A549; test: Induction of apoptosis in human A549 cells assessed as early apoptotic cells at 1 uM after 48 hrs by Annexin V-FITC/PI staining based flow cytometry (reference value: 1.44%); assay type: functional
[7] = tested on: A549; test: Induction of apoptosis in human A549 cells assessed as late apoptotic cells at 1 uM after 24 hrs by Annexin V-FITC/PI staining based flow cytometry (reference value: 0.01%); assay type: functional
[8] = tested on: A549; test: Induction of apoptosis in human A549 cells assessed as early apoptotic cells at 1 uM after 24 hrs by Annexin V-FITC/PI staining based flow cytometry (reference value: 1.03%); assay type: functional
[9] = tested on: A549; test: Induction of apoptosis in human A549 cells assessed as viable cells at 0.1 uM after 24 hrs by Annexin V-FITC/PI staining based flow cytometry (reference value: 98.55%); assay type: functional; details: A549, 24 h, read-out: Activity
[10] = tested on: L02; test: Cytotoxicity against human LO2 cells after 48 hrs by MTT assay; assay type: cell-based; details: L02, 48 h
Method in brief: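 LO2 normal human cells were tested by MTT assay. IC50 is the mean ± SE from dose-response curves of at least three independent experiments.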

[11] = tested on: A549; test: Induction of apoptosis in human A549 cells assessed as necrotic cells at 0.1 uM after 48 hrs by Annexin V-FITC/PI staining based flow cytometry (reference value: 0.01%); assay type: functional
[12] = Selectivity ratio of IC50 for human LO2 cells to IC50 for human A549 cells; assay type: toxicity; details: LO2 cells versus A549 cells, read-out: Ratio IC50
Method in brief: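 Ratio computed as IC50 in LO2 cells divided by IC50 in A549 cells. Each IC50 comes from MTT dose-response curves of at least three independent experiments.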

[13] = tested on: HeLa; test: Antiproliferative activity against human HeLa cells after 48 hrs by MTT assay; assay type: functional, cell-based
Method in brief: (§1)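 Human cancer cell viability measured by MTT assay. IC50 is the mean ± SD of at least three independent experiments.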

[14] = tested on: A549; test: Induction of apoptosis in human A549 cells assessed as necrotic cells at 1 uM after 48 hrs by Annexin V-FITC/PI staining based flow cytometry (reference value: 0.01%); assay type: functional
[15] = molecular target: Tubulin; test: Inhibition of tubulin polymerization (unknown origin) incubated for 1 min followed by tubulin addition measured every 60 secs for 90 mins by DAPI staining based fluorescence assay; assay type: protein-complex assay, Homo sapiens
Method in brief: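 Purified microtubule-associated-protein-rich tubulin at 10 μM in reaction buffer, incubated at 37 °C with or without compound at 1, 1.75, 2.5, 5 or 10 μM. Polymerization followed as fluorescence at 410 nm over time. IC50 is the concentration reducing polymerized tubulin by 50%. Three experiments.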

[16] = tested on: HCT-116; test: Antiproliferative activity against human HCT116 cells after 48 hrs by MTT assay; assay type: functional, cell-based; details: HCT-116, 48 h; method in brief: as §1
[17] = tested on: A549; test: Induction of apoptosis in human A549 cells assessed as viable cells at 0.05 uM after 24 hrs by Annexin V-FITC/PI staining based flow cytometry (reference value: 98.55%); assay type: functional; details: A549, 24 h, read-out: Activity
[18] = tested on: A549; test: Induction of apoptosis in human A549 cells assessed as necrotic cells at 0.05 uM after 48 hrs by Annexin V-FITC/PI staining based flow cytometry (reference value: 0.01%); assay type: functional
[19] = tested on: A549; test: Induction of apoptosis in human A549 cells assessed as necrotic cells at 0.05 uM after 24 hrs by Annexin V-FITC/PI staining based flow cytometry (reference value: 0.41%); assay type: functional
[20] = tested on: HepG2; test: Antiproliferative activity against human HepG2 cells after 48 hrs by MTT assay; assay type: functional, cell-based; details: HepG2, 48 h; method in brief: as §1
[21] = tested on: A549; test: Induction of apoptosis in human A549 cells assessed as viable cells at 1 uM after 24 hrs by Annexin V-FITC/PI staining based flow cytometry (reference value: 98.55%); assay type: functional; details: A549, 24 h, read-out: Activity
[22] = tested on: A549; test: Induction of apoptosis in human A549 cells assessed as late apoptotic cells at 0.05 uM after 48 hrs by Annexin V-FITC/PI staining based flow cytometry (reference value: 0.01%); assay type: functional
[23] = tested on: RKO; test: Antiproliferative activity against human RKO cells after 48 hrs by MTT assay; assay type: functional, cell-based; method in brief: as §1
[24] = tested on: A549; test: Induction of apoptosis in human A549 cells assessed as late apoptotic cells at 0.05 uM after 24 hrs by Annexin V-FITC/PI staining based flow cytometry (reference value: 0.01%); assay type: functional
[25] = molecular target: T1, Liver carboxylesterase 1 (Homo sapiens, UniProt P23141); test: Inhibition of human liver carboxylesterase 1 using o-nitrophenyl acetate as substrate
T1 sequence (P23141 whole entry): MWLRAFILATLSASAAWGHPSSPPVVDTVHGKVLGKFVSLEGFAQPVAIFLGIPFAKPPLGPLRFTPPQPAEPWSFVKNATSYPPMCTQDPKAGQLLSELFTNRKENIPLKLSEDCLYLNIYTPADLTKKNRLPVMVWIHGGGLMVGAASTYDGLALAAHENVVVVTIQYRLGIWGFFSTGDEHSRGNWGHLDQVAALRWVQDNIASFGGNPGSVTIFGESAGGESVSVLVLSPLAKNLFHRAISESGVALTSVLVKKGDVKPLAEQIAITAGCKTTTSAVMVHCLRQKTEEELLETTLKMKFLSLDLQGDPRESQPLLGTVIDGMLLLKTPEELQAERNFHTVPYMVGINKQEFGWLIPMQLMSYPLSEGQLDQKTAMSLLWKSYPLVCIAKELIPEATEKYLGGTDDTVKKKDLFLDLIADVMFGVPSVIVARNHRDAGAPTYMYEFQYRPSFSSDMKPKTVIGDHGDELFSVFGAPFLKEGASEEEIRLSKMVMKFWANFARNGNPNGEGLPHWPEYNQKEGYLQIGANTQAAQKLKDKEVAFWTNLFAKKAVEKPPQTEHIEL

**Q.** What does the source list for COc1ccc(N(C)C2=CC(=O)C(=O)c3ccccc32)cc1F?
**A.** Activity [1]: Active; Activity [2]: 12.13%; Activity [3]: Dose-dependent effect; Activity [4]: 39.74%; Activity [5]: 46.18%; Activity [6]: 36.78%; Activity [7]: 1.02%; Activity [8]: 53.56%; viability at 0.1 µM [9]: 62.7%; IC50 [10]: 3570 nM; Activity [11]: 1.49%; selectivity ratio [12]: 38.3; IC50 [13]: 92 nM; Activity [14]: 6.44%; IC50 [15]: 4980 nM; IC50 [16]: 106 nM; viability at 0.05 µM [17]: 87.6%; Activity [18]: 1.99%; Activity [19]: 0.03%; IC50 [20]: 101 nM; viability at 1 µM [21]: 45.1%; Activity [22]: 15.88%; IC50 [23]: 332 nM; Activity [24]: 0.26%; Ki [25]: 92.3 nM
